Screening results as filed in PubChem.
Compounds with a hit are over-represented: about 2.8% of the library has one in this group of screens.
eIF4E-4G inh = blocks eIF4E binding to eIF4G; P63073+Q04637; TR-FRET eIF4E-eIF4GI(517-606) binding, 2 h; inhibition, % at 21.7 µM; 220,000 tested, 0.37% active;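 further: 0% = full FRET control wells and 100% = background wells lacking eIF4GI fragment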
p47phox inh = p47phox (human) inhibition. inhibition, % at 24.7 µM. 220,000 tested, 0.53% active. AID 1274. p47phox/p22phox peptide binding, fluorescence polarization, 2 h. P14598;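 further: 0% = p47phox with labelled peptide and 100% = labelled peptide alone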
14-3-3 Bad PPI = disrupts binding of bovine 14-3-3 zeta to phospho-Bad peptide. TR-FRET 14-3-3zeta/Dy647-pBad peptide displacement, 1 h. P63103. inhibition, % at 21.7 µM. 220,000 tested, 0.71% active. AID 781;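 active means inhibition above about 70%, limit read from the data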;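 further: 0% = full 14-3-3 plus peptide FRET controls and 100% = background without 14-3-3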
Wee1 degr inh = inhibitors of human Wee1 degradation. HeLa Luc-Wee1K328M stability, luciferase luminescence; 100% = proteasome inhibitor MG132 effect. reporter increase, % at 5 µM. 220,000 tested, 1.2% active;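 active means activation above the mean of all tested compounds plus 3 SD, set per screening run, cut at about 8.8% in these data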;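 further: cells exposed to compound for 20 h before luminescence read; 0% = DMSO alone and 100% = MG132 at 30 µM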
Target sequence (P30291 whole entry K328M): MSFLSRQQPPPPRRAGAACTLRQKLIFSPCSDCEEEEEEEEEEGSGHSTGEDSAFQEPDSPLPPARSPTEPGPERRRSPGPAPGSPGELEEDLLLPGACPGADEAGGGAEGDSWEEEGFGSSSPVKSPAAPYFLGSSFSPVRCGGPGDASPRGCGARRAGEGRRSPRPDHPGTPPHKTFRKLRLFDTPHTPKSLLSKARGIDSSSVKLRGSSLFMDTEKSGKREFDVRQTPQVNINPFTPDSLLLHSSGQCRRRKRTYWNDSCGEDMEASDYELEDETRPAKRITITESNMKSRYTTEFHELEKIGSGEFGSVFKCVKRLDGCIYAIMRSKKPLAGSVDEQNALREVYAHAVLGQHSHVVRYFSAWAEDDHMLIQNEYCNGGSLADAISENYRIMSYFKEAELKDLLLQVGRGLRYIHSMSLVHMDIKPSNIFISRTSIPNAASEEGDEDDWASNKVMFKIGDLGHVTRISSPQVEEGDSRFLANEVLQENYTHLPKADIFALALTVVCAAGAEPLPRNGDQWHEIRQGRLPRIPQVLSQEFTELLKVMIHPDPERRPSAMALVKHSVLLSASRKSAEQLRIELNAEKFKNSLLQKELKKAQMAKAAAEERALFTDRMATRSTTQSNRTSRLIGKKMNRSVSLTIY
RBBP9 inh = inhibitors of human serine hydrolase RBBP9; recombinant RBBP9, FP-Rh probe fluorescence polarization; inhibition, % at 7.94 µM; 220,000 tested, 0.2% active; AID 1515;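 active means inhibition above the campaign mean of all tested compounds plus 3 SD, cut at about 14% in these data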;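 further: plate controls were DMSO wells with RBBP9 for no effect and wells lacking RBBP9 protein for full effect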
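Material: RBBP9 protein. Amount: RBBP9 at 2.5 µM in dispensed solution, before mixing. Schedule: 30 min then 45 min, 25 °C. Medium: Tris buffer pH 8.0, NaCl, Pluronic. Measured by: fluorescence polarization. Measure: percent inhibition from mP, scaled between DMSO and no-protein wells. Replication: one well per compound.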
Starred values were filed as active, the others as inactive; . = no result shown; + = active, no number; [ ] = dose if it differs, or a comment.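 How the source made its calls, unless noted: active means inhibition above about 30% (limit read from the data); inactive means the rest.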

SMILES | eIF4E-4G inh | p47phox inh | 14-3-3 Bad PPI | Wee1 degr inh | RBBP9 inh
Cn1nc(C(=O)NCCOc2ccccc2)c2ccccc2c1=O | -3 | 10 | 75* | 4 | -1
COc1cc2oc(-c3ccc(O)cc3)cc(=O)c2c(OC)c1O | -3 | 7 | -1 | 0 | 1
CCn1c(CCNC(=O)c2ccc(Cl)cc2)n[nH]c1=S | -4 | -7 | -1 | 1 | -5
Cc1cc(NC(=O)Nc2ccccc2F)ccc1Br | 2 | . | -5 | 5 | -2
COC(=O)c1cc(-n2cccc2)ccc1N1CCOCC1 | 7 | -9 | -4 | 1 | -8
CC(=O)N1CCOCCOCCN(C(C)=O)CCOCC1 | 2 | 0 | -16 | 11* | -2
CCOC(=O)C(=O)N/N=C/c1ccc(F)cc1 | 4 | -12 | 4 | 3 | -8
CCOc1ccc(-c2nnn(CC(=O)NCc3ccc4c(c3)OCO4)n2)cc1 | -2 | -5 | 7 | -1 | 1
O=C(OCC(=O)c1ccc(S(=O)(=O)N2CCCC2)cc1)C1=COCCO1 | -3 | + | 15 | 0 | -15
CCn1c(-c2nn(-c3ccccc3)ccc2=O)n[nH]c1=S | 3 | 7 | -4 | 1 | 13
NNC(=O)/C(=N/Nc1ccccc1)S(=O)(=O)c1ccc(Cl)cc1 | 5 | -14 | 1 | -1 | 7
C/C(=N/NC(=O)Cc1cccn1C)c1ccccc1 | 12 | -1 | 1 | -1 | 1
COc1cc(CNCc2ccccn2)ccc1OCc1cccc(Cl)c1 | -2 | 6 | 88* | -3 | -3
CSc1cccc(NC(=S)N(CCCN2CCCC2)Cc2cccn2Cc2ccc(Cl)cc2)c1 | 9 | 32* | 36 | 8 | 2
CN(C)/C=C/C(=O)c1cnc(-c2ccccc2)s1 | -4 | -5 | -7 | 10* | -11
CS(=O)(=O)N(CC(=O)N1CCN(c2ccccc2)CC1)c1cccc(Br)c1 | -2 | 35* | 23 | 1 | 1
CC(C(=O)O)n1nc2ccccc2n1 (stereo unspecified) | 6 | 20 | 71* | 1 | -9
COc1cccc(NC(=S)N(CCCN2CCCC2)Cc2cccn2Cc2ccc(Cl)cc2)c1 | -1 | -10 | 2 | 1 | -2
c1cnc2c(OCc3cn4cccnc4n3)cccc2c1 | 7 | -8 | -5 | 2 | 0
O=C(O)c1cnc(-c2ccccc2)nc1C(F)(F)F | -1 | 2 | -5 | 11* | -8
CCOC(=O)C1=C(c2ccccc2)Nc2ncnn2C1c1ccc(C(=O)O)cc1 (stereo unspecified) | 3 | -9 | 3 | 4 | -7
CCOC(=O)C1=C(C)NC(=O)NC1c1c(C)nn(-c2ccccc2)c1Cl (stereo unspecified) | 3 | -10 | 93* | 1 | 0
Cc1cccc(NC(=O)COC(=O)c2cc3ccccc3oc2=O)c1 | 2 | -2 | -2 | 8.9* | -8
O=C(O)CC(C(=O)O)N1C(=O)/C(=C/C=C/c2ccco2)SC1=S (stereo unspecified) | 32* | -44 | 74* | -1 | -5
COc1ccc(C(=O)Nc2c(Cl)cc(Cl)cc2C(=O)NCc2ccco2)cc1 | 3 | -9 | -4 | 5 | -5
SMILES | eIF4E-4G inh | p47phox inh | 14-3-3 Bad PPI | Wee1 degr inh | RBBP9 inh
Cc1[nH]ccc2c1[nH]c1cc(=O)ccc12 | 0 | 46* | -11 | 1 | -7
O=S(=O)(Cc1ccccc1)N1CCCc2ccccc21 | 0 | -14 | -8 | -2 | 3
COc1ccc2nc(/N=C/c3c(C)[nH]n(-c4ccc(C)cc4)c3=O)sc2c1 | 2 | 34* | 0 | -2 | -8
CCOCCCNC(=O)CN1CCN(c2ccc(F)cc2)CC1 | 0 | -22 | 74* | 6 | 2
CCOC(=O)C1CCCN(C(=O)c2cccc(NC(=O)C(CC)CC)c2)C1 (stereo unspecified) | -3 | -3 | -5 | -2 | 0
C/C=C(/C)C(=O)Nc1cccc(C2=NOC3(C2)C[C@H](C(N)=O)N(C(=O)c2ccc(Cl)cc2)C3)c1 (stereo partly specified) | -5 | 42* | -5 | . | .
FC(F)(F)c1ccccc1-n1c(CN2CCCCC2)n[nH]c1=S | 85* | -4 | 0 | -2 | 0
O=C(NN(C(=O)c1ccccc1)c1ccccc1)c1ccccc1 | -3 | -8 | -6 | 2 | -1
CCOC(=O)N1CCC(NC(=O)c2ccc3nc4ccccc4c(=O)n3c2)CC1 | 5 | 39* | -8 | -3 | -10
CC1CCN(CCNC(=O)c2ccc(NC(=O)C3CCCO3)cc2)CC1 (stereo unspecified) | -1 | -5 | -5 | 9.3* | -2
O=C(c1ccccc1)c1cnc(-c2ccccc2)s1 | 1 | -6 | -2 | 10* | -4
Cc1c(C)n(CC(O)CN2CCOCC2)c2ccccc12 (stereo unspecified) | 5 | 66* | 12 | -4 | -8
CCc1cc(OCCCSc2nc(C)cc(=O)[nH]2)ccc1Cl | -4 | -5 | -7 | -1 | -6
CN(C)CC/C=C1/c2ccccc2COc2ccccc21 | 3 | -2 | 5 | 0 | -9
COCCNC(=O)/C(C#N)=C/c1ccc(OCc2ccccc2)cc1 | 3 | -9 | 1 | 1 | -5
O=C(CSc1ncnc2c1oc1ccccc12)Nc1nc2ccccc2s1 | 3 | -27 | 6 | 0 | -6
COC(=O)c1sccc1NC(=O)CC1C(=O)NCCN1C(=O)c1ccccc1 (stereo unspecified) | -3 | -4 | 1 | 0 | -10
O=C(CSc1ncc(-c2ccccc2)[nH]1)Nc1ccccc1 | 4 | 33* | 7 | -2 | -7
COc1cc(CNc2ccccc2SC)ccc1O | -8 | -2 | 77* | 1 | 3
CC(C)NC(=O)C1CCN(C(=O)c2ccc(-c3ccccc3)cc2)CC1 | 12 | -11 | 1 | 11* | -3
C=CCn1c(SCC(=O)c2ccc(CNC(C)=O)o2)nc2scc(C3CC3)c2c1=O | 1 | -18 | -1 | -1 | -1
O=C(CCNc1ccc(F)cc1)c1cc2ccccc2o1 | -4 | 62* | -5 | 2 | -6
Cc1c(N=Cc2ccc(-c3ccc(Cl)cc3)o2)c(=O)n(-c2ccccc2)n1C | -7 | -1 | -8 | 1 | 5
Cc1cccc(C)c1OCCCN1CCCC1 | 1 | -10 | 11 | 0 | 2
Cc1ccsc1C(=O)Nc1ccc2c(c1)OCCO2 | 4 | 2 | -4 | 0 | -3
O=C(CN1CCN(S(=O)(=O)c2ccccc2)CC1)Nc1ccc2c(c1)CCC2 | 3 | -11 | 7 | 0 | 0
O=C(CSc1nc(-c2ccc(F)cc2)nc2c1Cc1ccccc1O2)Nc1cccc(C(=O)O)c1 | 63* | -134 | 95* | 0 | -11
COc1ccc(S(=O)(=O)N(C(=O)C(C)C)c2ccc3oc(=O)sc3c2)cc1 | -3 | -13 | -1 | -2 | -3
CCN1Cc2c(/C=C/c3ccccc3)nc3ccc(OC)cc3c2N(c2cccc(Cl)c2)C1 | 5 | -41 | 2 | -2 | -18
CC(=O)Nc1ccc2nc(NC(=O)COc3ccccc3C)sc2c1 | -3 | -13 | 0 | 3 | -5
